Measurements pooled from the literature.
Compare with care: the assays were run in different laboratories.
Cell line: MRC5
Read-out: cell growth or viability

CCOC(=O)CCn1cc(C(=O)c2ccc(F)cc2)c2cc(-c3ccc(N4CCN(C(=O)OC(C)(C)C)CC4)nc3)cnc21
viability (MTT; 10 µM, 48 h): 92.1%

Nc1cc(Br)c(Br)cc1N
IC50 (72 h): 200 µM

C=CCc1cc(OC)c2c(c1)OCO2
IC50 (SRB): 420 µM

CS(=O)(=O)N1CCN(c2ccc(-c3cnc4[nH]cc(C(=O)c5ccc(F)cc5)c4c3)cn2)CC1
viability (MTT; 10 µM, 48 h): 79.1%

Nc1cc(Cl)c(Cl)cc1N
IC50 (72 h): > 250 µM

N.N.[Cl][Pt][Cl]
EC50 (SRB): 5.8 µM

COc1c2c(cc3c1OCO3)[C@]13C=C[C@H](OC)C[C@@H]1[N@](C2)C[C@H]3OC(=O)c1ccc2ccccc2c1
IC50 (WST-1): > 10 µM

CC(C)(C)OC(=O)N1CCN(c2cc(-c3cnc4[nH]cc(C(=O)c5ccc(F)cc5)c4c3)ccn2)CC1
viability (MTT; 10 µM, 48 h): 78.9%

CC1=CC(=O)c2c(O)cccc2C1=O
IC50 (SRB): 5.15 µM

CC(C)(C)OC(=O)N1CCN(c2ccc(-c3cnc4[nH]cc(C(=O)c5ccc(F)cc5)c4c3)cc2)CC1
viability (MTT; 10 µM, 48 h): 78.7%

O=c1c2ccccc2[se]n1-c1ccccc1
IC50 (MTT; 72 h): 94 µM

COc1c2c(cc3c1OCO3)[C@]13C=C[C@H](OC)C[C@@H]1[N@](C2)C[C@H]3OC(=O)c1ccoc1
IC50 (WST-1): > 10 µM

CC(C)=CCOc1c2occc2cc2ccc(=O)oc12
IC50 (MTT; 72 h): > 100 µM
